Screening results from PubChem BioAssay.
INS-1E ATP HTS: protection of INS-1E cells from cytokine death, primary screen, ATP luminescence, single point; INS-1E cytokine-induced death, 48 h; normalised: neutral wells 0, positive control 100; protection from cytokine-induced ATP loss, % at 10 µM; 20,000 compounds, 0.1% hits;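 active = mean replicate protection from cytokine-induced ATP loss at least 50% and at least 75% of replicates each reaching 50%; inconclusive = meets only one of the two criteria, mean or replicate share; inactive = fails both the mean and replicate share criteria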
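Assay system: INS-1E rat insulinoma cells. Amount: 8000 cells per well. Medium: phenol-red-free RPMI with 5% fetal bovine serum. Reagent: IL-1β, TNF-α and IFN-γ cytokine mix. Doses: one compound concentration, pin transfer. Schedule: 48 h co-treatment, 10 min post-lysis read. Detection: CellTiter-Glo luminescence measuring cellular ATP.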
T cruzi HTS: inhibitors of intracellular Trypanosoma cruzi, primary screen, cell-based, plate reader, single point, set 2. intracellular Trypanosoma cruzi in host cells. activity score (inhibition), % at 5.01 µM. 22,000 compounds, 4.9% hits. AID 651903, 2012; in the data active = activity score above about 55%; inconclusive = no clear call, values can overlap the other calls;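 also: parasites and compound incubated about four days before reading; 0% = median of neutral control wells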
A1 apoptosis 2: A1 inhibitors via caspase activation, primary screen, cell-based, luminescence, HTS, two replicates. AID 2465, 2010. MEF A1-2A-BIM cells, caspase-Glo luminescence, 3 h; percent of clofoctol response, DMSO zero. caspase activation, % (no concentration beside the values). 24,000 tested, under 10 active; in the data active = caspase activation above about 5.9%; inconclusive = no clear call, values can overlap the other calls; inactive = below about 2.2%
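System: mouse embryonic fibroblasts co-expressing A1 and BIM (A1-2A-BIM), primed for A1 dependence; amount: 2500 cells/well; doses: 50 nL pinned compound; schedule: cells settled overnight, compound exposure 3 h at 37 °C, 5% CO2; detection: Caspase-Glo 3/7 luminescence, 1 h at room temperature; read-out: Caspase-3/7 activation, seen as rise in luminescence signal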
Starred values were filed as active, the others as inactive; ? = inconclusive; . = no result given. Many of the other results were omitted from the sample, so hits are more common in it than they were.

SMILES	INS-1E ATP HTS	T cruzi HTS	A1 apoptosis 2
C=CCN1C(=O)[C@]2(CCS(=O)(=O)c3ccccc3)N=C(c3ccc(OCCCO)cc3)O[C@@H]2c2ccccc21	.	.	0.4
C[C@@H]1CN([C@@H](C)CO)C(=O)c2cccc(NC(=O)C3CC3)c2O[C@@H]1CN(C)Cc1ccc(C(=O)Nc2ccccc2N)cc1	58.6*	25.9	.
C[C@@H]1CN([C@H](C)CO)C(=O)Cc2cc(NC(=O)Nc3ccc(F)cc3)ccc2O[C@H]1CN(C)Cc1ccc(Oc2ccccc2)cc1	-68.0	?	.
C=CCN1Cc2ccccc2[C@H]2OC(c3ccc(OCCCO)cc3)=N[C@@]2(Cc2ccccc2)C1=O	.	.	-0.8
Cc1ccc(S(=O)(=O)Nc2ccc3c(c2)C(=O)N([C@@H](C)CO)C[C@H](C)[C@@H](CN(C)Cc2ccc(C(F)(F)F)cc2)O3)cc1	.	64.6*	.
C[C@H]1CN([C@@H](C)CO)C(=O)c2cccc(NS(=O)(=O)c3ccccc3)c2O[C@H]1CN(C)Cc1ccc(C(F)(F)F)cc1	0.3	31.2	.
Cc1ccc(S(=O)(=O)N(C)C[C@@H]2Oc3c(NC(=O)CCCCCC(=O)Nc4ccccc4N)cccc3C(=O)N([C@H](C)CO)C[C@@H]2C)cc1	-3.1	72.7*	-0.5
C[C@@H]1CCCCO[C@H](CN(C)Cc2ccc(C(=O)Nc3ccccc3N)cc2)[C@@H](C)CN([C@H](C)CO)C(=O)c2cc(NS(=O)(=O)c3cccs3)ccc2O1	9.7	28.8	0.2
O=C(O)CCCCCC(=O)N/N=C/c1ccccc1[N+](=O)[O-]	7.5	-19.3	0.7
C[C@@H]1CN([C@@H](C)CO)C(=O)Cc2cc(NC(=O)C3CC3)ccc2O[C@@H]1CN(C)Cc1ccc(C(=O)Nc2ccccc2N)cc1	-7.9	58.3*	.
C[C@@H]1CN([C@H](C)CO)C(=O)Cc2cc(NC(=O)Nc3cccc4ccccc34)ccc2O[C@@H]1CN(C)C(=O)Nc1ccc(C(F)(F)F)cc1	-5.7	25.9	.
C[C@H](CO)N1C[C@H](C)[C@H](CN(C)Cc2ccc(Cl)c(Cl)c2)Oc2c(NC(=O)c3nc4ccccc4s3)cccc2C1=O	-40.8	60.5*	-0.8
Cc1ncc(CO)c(/C=N/NC(=O)CCCCCC(=O)O)c1O	0.0	-18.4	0.6
CCn1c2ccccc2c2cc(/C=N/NC(=O)CCCCCC(=O)Nc3ccccc3O)ccc21	.	.	0.1
COC(=O)CCCCCCC(=O)N/N=C/CNC(=O)OC(C)(C)C	-9.2	-2.2	-0.2
Cc1noc(C)c1S(=O)(=O)Nc1ccc2c(c1)CC(=O)N([C@H](C)CO)C[C@@H](C)[C@@H](CN(C)Cc1ccc(C(=O)Nc3ccccc3N)cc1)O2	-2.2	69.0*	-0.2
C[C@H]1CN([C@@H](C)CO)C(=O)Cc2cc(NC(=O)Nc3cccc4ccccc34)ccc2O[C@H]1CN(C)Cc1ccc(-c2ccccc2)cc1	-44.8	4.3	.
C[C@@H]1CN([C@H](C)CO)C(=O)c2cc(N(C)C)ccc2O[C@H]1CN(C)Cc1ccc(C(=O)Nc2ccccc2N)cc1	31.3	62.9*	.
CC(C)(C)OC(=O)Nc1cccc(/C=N/NC(=O)CCCCCCC(=O)Nc2ccccc2O)c1	-2.5	26.6	-0.5
C[C@H]1CN([C@@H](C)CO)C(=O)c2cc(NC(=O)Nc3ccc(C(F)(F)F)cc3)ccc2O[C@H]1CN(C)Cc1ccc(-c2ccccc2)cc1	-53.8	58.0*	.
C[C@@H]1CN([C@H](C)CO)C(=O)c2cccc(NC(=O)c3ccncc3)c2O[C@H]1CN(C)Cc1ccc(C(F)(F)F)cc1	1.7	78.7*	2.0
COc1cc(Br)cc(/C=N/NC(=O)c2ccccc2O)c1O	-124.7	79.4*	-12.5
Cc1ccc(S(=O)(=O)Nc2ccc3c(c2)C(=O)N([C@H](C)CO)C[C@@H](C)[C@@H](CN(C)Cc2ccc4c(c2)OCO4)O3)cc1	-4.0	7.6	-0.6
C[C@@H]1CN([C@@H](C)CO)C(=O)Cc2cc(NS(=O)(=O)c3ccc(F)cc3)ccc2O[C@@H]1CN(C)Cc1ccc(C(F)(F)F)cc1	-40.6	?	-1.2
O=C(N/N=C/c1cccnc1Cl)c1ccccc1O	-31.2	-0.1	.
SMILES	INS-1E ATP HTS	T cruzi HTS	A1 apoptosis 2
C/C=C\C=C/C1OC(O)(C(CC)C(=O)NC/C=C\C=C(\C)C(OC)C(C)C2OC(\C=C/C=C\C=C(\C)C(=O)c3c(O)cc[nH]c3=O)C(O)C2O)C(O)C(O)C1(C)C (stereo not given)	.	.	0.3
C[C@@H]1CCCCO[C@H](CN(C)S(=O)(=O)c2ccc(Cl)cc2)[C@@H](C)CN([C@H](C)CO)C(=O)c2cc(NC(=O)Nc3ccc(C(F)(F)F)cc3)ccc2O1	-52.5	70.6*	0.6
O=C(NO)c1cccc(C(=O)N/N=C/c2ccc(O)c(O)c2)c1	0.6	-27.8	0.1
C[C@@H]1CN([C@@H](C)CO)C(=O)c2cccc(NC(=O)Nc3ccccc3)c2O[C@H]1CN(C)Cc1ccc(Cl)c(Cl)c1	-32.2	58.9*	.
COc1ccc(NC(=O)Nc2cccc3c2O[C@H](CN(C)Cc2ccncc2)[C@H](C)CN([C@@H](C)CO)C3=O)cc1	0.5	-18.0	-0.3
C[C@@H]1CN([C@@H](C)CO)C(=O)Cc2cc(NC(=O)Cc3cn(C)c4ccccc34)ccc2O[C@H]1CN(C)Cc1ccc(Cl)c(Cl)c1	.	.	-1.0
CC(C)(C)[C@@H]1C=C(C(=O)N2CCCCCCC2)O[C@H](OCc2ccc(CO)cc2)C1	.	.	1.0
O=C(NO)c1ccc(C(=O)N/N=C/c2ccc(O)cc2Br)cc1	11.8	-14.0	-2.6
CC(C)(C)OC(=O)Nc1ccc(/C=N/NC(=O)c2ccc(C(=O)NO)cc2)cc1	17.1	-17.3	.
C[C@@H]1CCCCO[C@@H](CN(C)CC2CCCCC2)[C@@H](C)CN([C@H](C)CO)C(=O)c2cc(NC(=O)Nc3ccc(F)cc3)ccc2O1	-15.3	70.5*	.
C[C@@H]1CCCCO[C@@H](CN(C)S(=O)(=O)c2ccc(Cl)cc2)[C@@H](C)CN([C@H](C)CO)C(=O)c2cc(NC(=O)Nc3ccc(C(F)(F)F)cc3)ccc2O1	-8.5	51.4	.
C[C@@H]1CN([C@@H](C)CO)C(=O)c2cccc(NC(=O)c3nc4ccccc4s3)c2O[C@@H]1CN(C)C(=O)Nc1ccc(F)cc1	-4.2	7.4	.
O=C(O)CCCCCC(=O)N/N=C/c1ccccc1Cl	3.4	-0.6	0.5
C[C@@H]1CN([C@H](C)CO)C(=O)c2cccc(N(C)C)c2O[C@@H]1CN(C)Cc1ccc(C(=O)Nc2ccccc2N)cc1	8.0	27.8	.
COc1cc2c(cc1OC)CN(C(=O)[C@H]1[C@@H]3C(=O)O[C@@H](c4ccccc4)[C@@H](c4ccccc4)N3[C@@H](c3ccc(O)cc3)[C@]13C(=O)Nc1ccc(C#CC4=CCCCC4)cc13)CC2	.	.	-0.7
C[C@H]1CN([C@@H](C)CO)C(=O)c2cc(NS(=O)(=O)c3ccccc3)ccc2O[C@H]1CN(C)Cc1ccc(C(F)(F)F)cc1	.	61.6*	.
C[C@@H]1CCCCO[C@@H](CN(C)C(=O)Nc2ccc3c(c2)OCO3)[C@H](C)CN([C@H](C)CO)C(=O)c2cc(N(C)C)ccc2O1	.	.	-1.2
O=C(NO)c1cccc(C(=O)N/N=C/c2cc(Br)cc([N+](=O)[O-])c2O)c1	-28.9	5.6	1.3
O=C(CCCCCCC(=O)Nc1ccccc1O)N/N=C/c1cccnc1Br	3.9	3.5	.
COC(=O)CCCCCCC(=O)N/N=C/c1cccc(C(=O)O)c1	5.7	-23.6	1.7
C[C@@H]1CN([C@H](C)CO)C(=O)c2cccc(NC(=O)c3ccc(-c4nccs4)cc3)c2O[C@H]1CN(C)Cc1ccc(Cl)c(Cl)c1	-22.4	47.2	1.5
